RAD54 branch = inhibitors of human RAD54 branch migration; AID 602329; RAD54 Holliday junction branch migration, FAM/BHQ fluorescence; inhibition, % at 10.4 µM; 360,000 compounds, 0.14% hits;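 active = mean normalized replicate activity at least 40 and at least half of replicates scoring 40 or more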;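 also: inhibitors cause a drop in the FAM fluorescence signal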
Apaf-1 inh = inhibitors of human Apaf-1 apoptosome; inhibition, % at 20 µM; O14727; 330,000 compounds, 0.71% hits; reconstituted apoptosome caspase-3 activity, DEVD-Rh110 fluorescence; active = inhibition of at least 40% at 20 µM
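Material: biochemical Apaf-1 apoptosome reconstitution. Medium: Hepes buffer, pH 7.5. Also added: cytochrome c activation, bis-DEVD rhodamine 110 substrate. Timing: 30 min compound preincubation, 50 min activation, room temperature. Measured by: rhodamine 110 fluorescence at Ex 480/Em 540 nm.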
RAD52 anneal inh = RAD52 (human) annealing inhibition; P43351; recombinant RAD52 DNA annealing, FRET fluorescence; inhibition, % at 18.7 µM; 360,000 compounds, 0.46% hits;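 active = every replicate showing at least 50% inhibition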
Target sequence (P43351 whole entry, looked up): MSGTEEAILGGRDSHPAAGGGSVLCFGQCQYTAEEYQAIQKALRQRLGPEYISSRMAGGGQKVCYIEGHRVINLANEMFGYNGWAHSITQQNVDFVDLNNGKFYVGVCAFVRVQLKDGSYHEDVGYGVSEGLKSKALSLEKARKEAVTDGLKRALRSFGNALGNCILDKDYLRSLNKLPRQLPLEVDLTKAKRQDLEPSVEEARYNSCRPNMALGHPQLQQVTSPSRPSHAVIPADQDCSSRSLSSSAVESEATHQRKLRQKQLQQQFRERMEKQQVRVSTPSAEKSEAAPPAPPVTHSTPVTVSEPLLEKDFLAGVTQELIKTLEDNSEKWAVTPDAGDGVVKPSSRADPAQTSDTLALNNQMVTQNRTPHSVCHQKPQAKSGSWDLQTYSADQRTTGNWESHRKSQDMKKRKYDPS
DNA FID counter = fluorescent intercalator displacement, NS3 helicase counter-screen. DNA fluorescent intercalator displacement, fluorescence. inhibition, % at 7.9 µM. 290,000 compounds, 0.17% hits. AID 1845; in the data active = inhibition above about 37%;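 also: higher means more ethidium bromide displaced from hairpin DNA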
Neddylation inh = cullin neddylation inhibition | 360,000 compounds, 0.58% hits | TR-FRET cullin neddylation, biochemical | P61081+Q13564 | calls only at 25 µM; in the data active = inhibition above about 36%
UBC13 inh = inhibitors of human UBC13 polyubiquitin chain formation. P61088. TR-FRET. inhibition, % at 20 µM. 330,000 compounds, 0.47% hits. AID 485273; in the data active = inhibition above about 45%, passing the limit was not always enough
Target sequence (P61088 whole entry, looked up): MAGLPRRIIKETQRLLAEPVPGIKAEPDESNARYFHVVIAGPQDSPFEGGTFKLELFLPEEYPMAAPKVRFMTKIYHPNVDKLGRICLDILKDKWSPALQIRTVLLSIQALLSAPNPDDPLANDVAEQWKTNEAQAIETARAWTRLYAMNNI
Apaf-1 inh conf2 = Apaf-1 inhibition, single-dose confirmed | shares compounds with Apaf-1 inh | reconstituted apoptosome, caspase-3 DEVD-Rh110 fluorescence | inhibition, % at 20 µM | 1,800 compounds, 25% hits;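 active = mean inhibition of at least 40% at 20 µM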
Rh110 interf inh = interferes with Rh110 fluorescence, flagging false Apaf-1 inhibitors. AID 504615. 1,800 tested, under 10 active. shares compounds with Apaf-1 inh. Rh110 fluorescence interference, quenched caspase reaction. activation (fluorescence interference), % at 20 µM;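 active = signal rise of 40% or more at 20 µM, treated as a fluorescence artifact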
Apaf1 inh interf = Apaf-1 inhibitor counter-screen fluorescence artifact. shares compounds with Apaf-1 inh. fluorescence interference counterscreen, Apaf-1 assay format. IC50, µM. 460 tested, under 10 active. AID 588538; call rule not given here
Hits are given with their value. Hits are enriched below; roughly 1.6% of the tested compounds scored in any of these assays.

For COc1ccccc1NC(=O)N1CCCCN2[C@H](C1)[C@H](c1ccc(C#CC3CC3)cc1)[C@@H]2CO the results were RAD54 branch inactive and RAD52 anneal inh inactive.
Screening O=C(/C=C/c1ccco1)c1ccc(NC(=O)C23CC4CC(CC(C4)C2)C3)cc1 returned RAD54 branch inactive, Apaf-1 inh 45, RAD52 anneal inh inactive, DNA FID counter inactive, Neddylation inh inactive, UBC13 inh inactive, Apaf-1 inh conf2 inactive and Rh110 interf inh inactive.
Screening CC(=O)N1CCN(C(=S)Nc2ccc(SC(F)F)cc2)CC1 returned RAD54 branch inactive, Apaf-1 inh 96, RAD52 anneal inh inactive, DNA FID counter inactive, Neddylation inh inactive, UBC13 inh inactive, Apaf-1 inh conf2 inactive and Rh110 interf inh inactive.
For CN(C)c1cc(N/N=C\c2ccccc2)nc(N(C)C)n1 the results were Apaf-1 inh 95, RAD52 anneal inh inactive, DNA FID counter inactive, Neddylation inh inactive, UBC13 inh inactive, Apaf-1 inh conf2 89, Rh110 interf inh inactive and Apaf1 inh interf inactive.
CCCNC(=O)C[C@H]1CC[C@@H]2[C@@H](COc3ccc(NC(=O)c4ccc(C(F)(F)F)cc4)cc3C(=O)N2C)O1 was read as RAD54 branch inactive and RAD52 anneal inh inactive.
Screening Cn1c(SCC(=O)n2c3c(c4ccccc42)CCCC3)nnc1-c1ccccc1 returned RAD54 branch inactive, Apaf-1 inh 43, DNA FID counter inactive, Neddylation inh inactive, UBC13 inh inactive, Apaf-1 inh conf2 inactive and Rh110 interf inh inactive.
C#CCOCCOCCOCCNc1nc(N2CCN(C(=O)[C@H](CC(N)=O)n3cc(C(N)[C@@H](C)CC)nn3)CC2)nc(N2CCN(C(=O)[C@H](CCCCN)n3cc([C@@H](N)CC(N)=O)nn3)CC2)n1 (stereo not given in full) was read as RAD54 branch inactive, Apaf-1 inh inactive, RAD52 anneal inh inactive, Neddylation inh inactive and UBC13 inh inactive.
Cn1cnc(S(=O)(=O)N2CCCCN3[C@H](CO)[C@H](c4ccc(C5=CCCC5)cc4)[C@@H]3C2)c1 was read as RAD54 branch inactive and RAD52 anneal inh inactive.
`C[C@H](CO)N1C[C@H](C)[C@H](CN(C)C(=O)Nc2ccc(C(F)(F)F)cc2)Oc2c(NS(C)(=O)=O)cccc2C1=O` gave RAD54 branch inactive and RAD52 anneal inh inactive.
Screening Cc1ccc2nc3c(cc(C(=O)NCCc4ccccc4)c(=N)n3CCCN3CCOCC3)c(=O)n2c1 returned RAD54 branch inactive, Apaf-1 inh inactive, RAD52 anneal inh inactive, DNA FID counter inactive and UBC13 inh inactive.
`Cc1noc(C)c1S(=O)(=O)N(C)C[C@H]1Oc2ccc(NS(=O)(=O)c3ccc(Cl)cc3)cc2CC(=O)N([C@@H](C)CO)C[C@@H]1C` gave RAD54 branch inactive and RAD52 anneal inh inactive.
For COCCN1C=C2C(=O)C(C)(OC(=O)CCC(=O)OC)C(=O)C(Br)=C2C=C1c1ccc(OC)cc1 (stereo not given) the results were RAD54 branch inactive, Apaf-1 inh 77, Neddylation inh inactive, UBC13 inh inactive, Apaf-1 inh conf2 84 and Rh110 interf inh inactive.
Screening C[C@@H]1CN([C@@H](C)CO)C(=O)Cc2cc(NS(=O)(=O)c3ccc(F)cc3)ccc2O[C@H]1CN(C)C returned RAD54 branch inactive and RAD52 anneal inh inactive.
Screening CCNc1nnc(-c2ccncc2)s1 returned RAD54 branch inactive, Apaf-1 inh inactive, DNA FID counter inactive and UBC13 inh inactive.
Screening O=C1C=C(Nc2ccccc2O)c2ccccc2C1=O returned RAD54 branch inactive, Apaf-1 inh 96, RAD52 anneal inh inactive, DNA FID counter inactive, Neddylation inh inactive, UBC13 inh inactive, Apaf-1 inh conf2 93, Rh110 interf inh inactive and Apaf1 inh interf inactive.
`COc1cccc2sc3cc(C#CC4(O)CCCCC4)ccc3c(=O)c12` gave RAD54 branch inactive, Apaf-1 inh 40, RAD52 anneal inh inactive, Neddylation inh inactive, UBC13 inh inconclusive, Apaf-1 inh conf2 inactive and Rh110 interf inh inactive.
C[C@@H]1CN([C@@H](C)CO)S(=O)(=O)c2ccc(C#Cc3ccc(F)cc3)cc2O[C@@H]1CN(C)C(=O)CN(C)C was read as RAD54 branch inactive and RAD52 anneal inh inactive.
Screening CN1C(=O)c2cc(NC(=O)C3CCOCC3)ccc2OC[C@H]2O[C@H](CC(=O)NC3CCCC3)CC[C@@H]21 returned RAD54 branch inactive and RAD52 anneal inh inactive.
For CCN(CC)CCCN1C=C2C(=O)C(C)(OC(=O)CCC(=O)OC)C(=O)C(Br)=C2C=C1c1ccc(OC)cc1 (stereo not given) the results were RAD54 branch inactive, Apaf-1 inh inactive, RAD52 anneal inh inactive, Neddylation inh inactive and UBC13 inh inactive.
`COc1ccccc1NC1=C(N2CCCCC2)C(=O)c2ccccc2C1=O` gave Apaf-1 inh 95, DNA FID counter inactive, Neddylation inh inactive, UBC13 inh inactive, Apaf-1 inh conf2 95, Rh110 interf inh inactive and Apaf1 inh interf inactive.
For C[C@@H]1CN([C@@H](C)CO)C(=O)Cc2cc(NC(=O)NC3CCCCC3)ccc2O[C@H]1CN(C)S(=O)(=O)c1cccs1 the results were RAD54 branch inactive and RAD52 anneal inh inactive.
CC1CCN(S(=O)(=O)c2ccc3c4c2CC(=O)N4CC(C)S3)CC1 (stereo not given) was read as RAD54 branch inactive, Apaf-1 inh 94, RAD52 anneal inh inactive, DNA FID counter inactive, Neddylation inh inactive, UBC13 inh inactive, Apaf-1 inh conf2 86, Rh110 interf inh inactive and Apaf1 inh interf inactive.
`COc1ccc(CC(=O)Nc2ccc(-c3nc4cc(C)ccc4o3)c(O)c2)cc1OC` gave RAD54 branch inactive, Apaf-1 inh 42, DNA FID counter inactive, UBC13 inh inactive, Apaf-1 inh conf2 inactive and Rh110 interf inh inactive.
O=C1C(Cl)=C(NCc2cccnc2)C(=O)c2ccccc21 was read as RAD54 branch inactive, Apaf-1 inh 85, RAD52 anneal inh inactive, DNA FID counter inactive, Neddylation inh inactive, UBC13 inh inactive, Apaf-1 inh conf2 65, Rh110 interf inh inactive and Apaf1 inh interf inactive.
For c1cc2cn[nH]c2cc1NC1CCCCCC1 the results were Apaf-1 inh 53, DNA FID counter inactive, Neddylation inh inactive, UBC13 inh inactive, Apaf-1 inh conf2 68, Rh110 interf inh inactive and Apaf1 inh interf inactive.
Cc1coc2c1C(=O)C(=O)c1c-2ccc2c1CCCC2(C)C was read as RAD54 branch inactive, Apaf-1 inh 77, RAD52 anneal inh inactive, DNA FID counter inactive, Neddylation inh inactive, UBC13 inh inactive, Apaf-1 inh conf2 59, Rh110 interf inh inactive and Apaf1 inh interf inactive.
COc1cc(C(=O)NC(C)c2ccc(-n3ccnc3)cc2)cc(OC)c1C (stereo not given) was read as RAD54 branch inactive, Apaf-1 inh 41.0, RAD52 anneal inh inactive, DNA FID counter inactive, Neddylation inh inactive, UBC13 inh inactive, Apaf-1 inh conf2 inactive and Rh110 interf inh inactive.

Screening results as filed in PubChem BioAssay.
